Experimental data collected from several papers.
Protocols differ between the studies behind these lines.
CHRM1: Muscarinic acetylcholine receptor M1 (CHRM1, Homo sapiens, UniProt P11229)
CYP1A2: Cytochrome P450 1A2 (CYP1A2, Homo sapiens, UniProt P05177)
ALDH2: Aldehyde dehydrogenase, mitochondrial (ALDH2, Homo sapiens, UniProt P05091)
CYP3A4: Cytochrome P450 3A4 (CYP3A4, Homo sapiens, UniProt P08684)
HDAC11: Histone deacetylase 11 (HDAC11, Homo sapiens, UniProt Q96DB2)

| SMILES | target | test | test system | conditions | IC50 [µM] |
| --- | --- | --- | --- | --- | --- |
| O=C(CCNC(=O)CNC(=O)CC(c1ccccc1)(c1ccccc1)c1ccccc1)NC[C@H]1CCCN(Cc2ccc(F)cc2)C1 | CHRM1 | ligand displacement, radioligand | – | cell membranes | 13.9 |
| OCc1ccc(-c2nn(Cc3ccccc3)c3ccccc23)o1 | CYP1A2 | enzyme activity, inhibitor | human, liver microsomes | – | 0.9 |
| CC(C)N(CCC(=O)c1ccc2ccccc2c1)Cc1ccccc1 | ALDH2 | enzyme activity, inhibitor, fluorescence | – | – | < 10 |
| C=CCn1c(=O)c2cnc(Nc3ccc(N4CCN(C)CC4)cc3)nc2n1-c1ccc2c(n1)[C@@](O)(CC)CC2 | CYP3A4 | enzyme activity, inhibitor | – | – | 7 |
| CN(C)C(=O)c1cc2cnc(Nc3ccc(-c4ccc5c(=O)cc(N6CCOCC6)oc5c4)cc3)nc2n1C1CCCC1 | CYP1A2 | enzyme activity, inhibitor, fluorescence | – | pH 8 | > 100 |
| O=C(CCNC(=O)CNC(=O)CC(c1ccccc1)(c1ccccc1)c1ccccc1)NC[C@@H]1CCCN(Cc2cccnc2F)C1 | CHRM1 | ligand displacement, radioligand | – | cell membranes | > 30 |
| CN(C)CCC=C1c2ccccc2CCc2ccccc21 | Short transient receptor potential channel 5 (Mus musculus, UniProt Q9QX29) | ion current, inhibitor, patch clamp | – | – | 2.88 |
| COc1ccc(N(Cc2csc(-c3ccc(Br)cc3)n2)C(=O)CCCCCC(=O)NO)cc1 | HDAC11 | enzyme activity, inhibitor | – | – | > 10 |
| CCCN(CCC)S(=O)(=O)c1ccc(C(=O)O)cc1 | Taste receptor type 2 member 14 (TAS2R14, Homo sapiens, UniProt Q9NYV8, S265A) | inositol phosphate, antagonist, TR-FRET | – | – | 1000 |
| COc1nc2ccc(Br)cc2cc1[C@@H](c1ccccc1)[C@@](O)(CCN(C)C)c1cccc2ccccc12 | ALDH2 | enzyme activity, inhibitor, fluorescence | – | – | < 10 |
| CCc1oc2cc(F)c(F)cc2c1C(=O)c1cc(Br)c(O)c(Br)c1 | Solute carrier organic anion transporter family member 1B1 (SLCO1B1, Homo sapiens, UniProt Q9Y6L6) | transporter uptake, inhibitor, radiometric | – | oocytes | 7.34 |
| CNC(=O)[C@H](Cc1c[nH]c2ccccc12)NC(=O)[C@@H](CC(=O)NO)CC(C)C | Collagenase 3 (MMP13, Homo sapiens, UniProt P45452) | enzyme activity, inhibitor | – | – | 0.000129 |
| CCc1cnn2c(NCc3ccc[n+]([O-])c3)cc(N3CCCC[C@H]3CCO)nc12 | Tyrosine-protein kinase JAK1 (JAK1, Homo sapiens, UniProt P23458) | enzyme activity, inhibitor, ELISA | – | – | 0.062 |
| O=C1Nc2ccccc2C12CC2c1cc(Cl)c(O)c(Cl)c1 (stereo not drawn) | ALDH2 | enzyme activity, inhibitor, fluorescence | – | – | > 50 |
| Cc1ccc(OCC(=O)N[C@@H](Cc2c[nH]c3ccccc23)C(=O)OC(C)C)cc1 | CYP1A2 | enzyme activity, inhibitor | human, liver microsomes | 30 min | > 50 |
| O=C1Nc2ccccc2/C1=C\c1cc(F)c(O)c(F)c1 | ALDH2 | enzyme activity, inhibitor, fluorescence | – | – | 0.9 |
| COc1ccc(N(Cc2nc(-c3ccc(F)cc3)cs2)C(=O)CCCCCC(=O)NO)cc1 | HDAC11 | enzyme activity, inhibitor | – | – | > 10 |
| O=C(O)c1cc(-c2ccc(-n3ccnn3)cc2)c2ccc(-c3ccc(C(F)(F)F)cc3)cc2c1 | CYP3A4 | enzyme activity, inhibitor | – | – | 7.07 |
